Measured values from ChEMBL document CHEMBL3792364, “Identification and biological activity of 6-alkyl-substituted 3-methyl-pyridine-2-carbonyl amino dimethyl-benzoic acid EP4 antagonists” (Bioorg Med Chem Lett, 2016).
Converted amounts (≈) assume the structure as drawn. The source made the active and inactive calls. The calls are words filed in the database; no cut-off is given here.

Columns and labels:
[1] = molecular target: T1, Prostaglandin E2 receptor EP4 subtype (Homo sapiens, UniProt P35408); assay: Antagonist activity against EP4 in human whole blood assessed as reversal of PGE2-mediated suppression of LPS-induced TNF-alpha production preincubated for 30 mins followed by LPS stimulation measured after 20 to 24 hrs by enzyme immunoassay; assay type: tissue-based
T1 sequence (P35408 whole entry): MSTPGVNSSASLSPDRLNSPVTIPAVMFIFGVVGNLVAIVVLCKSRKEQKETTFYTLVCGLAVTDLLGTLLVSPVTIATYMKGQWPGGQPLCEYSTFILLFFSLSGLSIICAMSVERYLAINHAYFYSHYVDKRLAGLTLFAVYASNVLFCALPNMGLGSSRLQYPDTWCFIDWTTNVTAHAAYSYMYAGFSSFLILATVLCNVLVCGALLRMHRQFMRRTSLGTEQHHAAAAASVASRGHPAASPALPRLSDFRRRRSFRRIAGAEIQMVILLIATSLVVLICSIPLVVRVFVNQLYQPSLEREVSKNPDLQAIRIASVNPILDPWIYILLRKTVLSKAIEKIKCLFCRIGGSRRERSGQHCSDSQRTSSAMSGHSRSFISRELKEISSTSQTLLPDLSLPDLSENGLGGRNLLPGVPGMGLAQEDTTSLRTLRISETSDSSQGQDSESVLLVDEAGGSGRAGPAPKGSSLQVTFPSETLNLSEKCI
Summary of the method: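 Pooled blood from donors free of NSAIDs or celecoxib for 48 h and of glucocorticoids for 2 weeks. Blood pretreated 30 min at 37 °C, 5% CO2 with compound in DMSO (7-point curve, triplicate). LPS […] ± 10 nM PGE2 (final) added, then incubated 20–24 h. Plasma TNFα read at A450-A650. IC50 from sigmoidal nonlinear fit; geometric mean of independent runs.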

[2] = molecular target: T1, Prostaglandin E2 receptor EP4 subtype; assay: Antagonist activity against human EP4 expressed in HEK293 cells assessed as inhibition of PGE2-stimulated production of cAMP incubated for 20 mins by HTRF assay; assay type: functional, cell-based
[3] = Aqueous solubility of compound at pH 6 at 2 mM after 20 hrs by HPLC; assay type: physicochemical; conditions: aqueous medium
Summary of the method: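 Samples in DMSO dried 12 h, then redissolved at pH 6 at a 2 mM target concentration. Stirred 20 h, filtered through 0.7 µm GF filter. Filtrate concentration measured by HPLC against a DMSO standard curve.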

Rattus norvegicus [4] = assay: Antiinflammatory activity in rat adjuvant induced arthritis model assessed as suppression of Mycobacterium tuberculosis H37 RA induced paw swelling at 10 mg/kg measured from day 11 to 15 relative to vehicle control; assay type: functional, organism-based
Summary of the method: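 Rat adjuvant-induced arthritis: paw widths measured, then 0.25 mg adjuvant (Mycobacterium tuberculosis H37 RA) in 100 µl mineral oil given intradermally at tail base (day 0). On day 11, width of both paws was re-measured as percent change from day 0, and rats were randomized on this and body weight before dosing. Rats were euthanized day 15 without further dosing and paw width measured.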

Rattus norvegicus [5] = assay: Antiinflammatory activity in rat MIA model assessed as inhibition of differential weight bearing at 5 mg/kg, po measured 30 mins post dose by incapacitance test; assay type: functional, organism-based
Summary of the method: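 MIA 0.3 mg in 50 µL saline injected into right knee and saline into left knee of rats on day 0. Day 12: randomized, single oral dose in 10% acacia in water plus 0.05% antifoam at 0.3–10 mg/kg, with diclofenac 5 mg/kg. Hind-limb weight distribution measured by incapacitance tester 30 min post dose. n = 5/group, Dunnett's test versus vehicle.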

Question: For `Cc1ccc(N2CCC(C)(O)CC2)nc1C(=O)Nc1c(C)cc(C(=O)O)cc1C`, which IC50 [1] is on record?
Answer: Its IC50 is 3600 nM.

Question: And the IC50 [2]?
Answer: The IC50 was 39.8 nM.

Question: What about the solubility at 20 h, 2000 µM [3] of the same molecule?
Answer: The solubility at 20 h, 2000 µM was 817 µg/mL (≈ 2060 µM).

Question: Which IC50 [2] does the source give for `Cc1ccc(N2CCC(CO)C2)nc1C(=O)Nc1c(C)cc(C(=O)O)cc1C` (stereo not given) here?
Answer: The IC50 was 84 nM.

Question: Which IC50 [1] does the source give for `Cc1ccc(N2CCC(O)CC2)nc1C(=O)Nc1c(C)ccc(C(=O)O)c1C` here?
Answer: Its IC50 is 1450 nM.

Question: What about the IC50 [2] of the same molecule?
Answer: The IC50 was 19.5 nM.

Question: And the solubility at 20 h, 2000 µM [3]?
Answer: The solubility at 20 h, 2000 µM was 784 µg/mL (≈ 2040 µM).

Question: What does the source list for `O=C(O)Cc1ccccc1Nc1c(Cl)cccc1Cl`?
Answer: Activity (Rattus norvegicus [4]): Active; Activity (Rattus norvegicus [5]): Active

Question: With `Cc1ccc(N2CCC(C)(O)CC2)nc1C(=O)Nc1c(C)ccc(C(=O)O)c1C` as the molecule, how does the IC50 [2] read?
Answer: The IC50 was 87.9 nM.
